Measured values reported in ChEMBL document CHEMBL1146277, “The discovery of 6-[2-(5-chloro-2-{[(2,4-difluorophenyl)methyl]oxy}phenyl)-1-cyclopenten-1-yl]-2-pyridinecarboxylic acid, GW848687X, a potent and selective prostaglandin EP1 receptor antagonist for the treatment of inflammatory pain” (Bioorg Med Chem Lett, 2007).
Active and inactive are the calls of the source. The rule behind the calls is not given here.

Tested on: not listed separately
Experiment: Half life in rat at 1 mg/kg, iv
Format: ADME, organism-based
Design: dose 1 mg/kg, route intravenous
Conditions: in vivo

half-life	Structure (SMILES)
0.2 h	O=C(O)c1cccc(C2=C(c3cc(Br)ccc3OCc3ccc(F)cc3)CCC2)c1
0.3 h	O=C(O)c1cccc(C2=C(c3cc(Br)ccc3OCc3ccccc3)CCC2)c1
0.2 h	O=C(O)c1cccc(C2=C(c3cc(Br)ccc3OCc3ccc(F)cc3F)CCC2)c1

Tested on: Rattus norvegicus
Experiment: Reversal of hypersensitivity in po dosed FCA rat model of acute inflammatory pain
Format: functional
Conditions: not given
Summary of the method: (§1)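 Freund's complete adjuvant injected into one hind paw; 24 h later, with hypersensitivity established, rats received a single oral dose of test compound in 1% methylcellulose. Hypersensitivity was read by weight bearing as percent inhibition (reversal) for each dose. Tested either as a single 5 mg/kg po dose or as a 3-point dose response, with ED₅₀ calculated as the dose giving 50% reversal.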

Structure (SMILES)	ED50
O=C(O)c1cncc(C2=C(c3cc(C(F)(F)F)ccc3OCc3ccccc3)CCC2)c1	1.3 mg/kg
O=C(O)c1cccc(C2=C(c3cc(Cl)ccc3OCc3ccc(F)cc3F)CCC2)n1	1.3 mg/kg

Tested on: Rattus norvegicus
Experiment: Reversal of hypersensitivity in FCA rat model of acute inflammatory pain at 5 mg/kg, po
Format: functional
Conditions: not given
Summary of the method: as §1

Structure (SMILES)	Activity
O=C(O)c1cncc(C2=C(c3cc(Cl)ccc3OCc3ccc(F)cc3F)CCC2)n1	52%
Cc1ncc(C2=C(c3cc(Cl)ccc3OCc3ccc(F)cc3)CCC2)cc1C(=O)O	<30%

Tested on: not listed separately
Experiment: Half life in rat
Format: ADME, organism-based
Conditions: in vivo

half-life	Structure (SMILES)
4.1 h	O=C(O)c1cncc(C2=C(c3cc(C(F)(F)F)ccc3OCc3ccccc3)CCC2)c1
2.2 h	O=C(O)c1cccc(C2=C(c3cc(Cl)ccc3OCc3ccc(F)cc3F)CCC2)n1

Tested on: not listed separately
Experiment: Blood clearance in rat at 1 mg/kg, iv
Format: ADME, organism-based
Design: dose 1 mg/kg, route intravenous
Conditions: whole blood

clearance	Structure (SMILES)
46 mL/min/kg	O=C(O)c1cccc(C2=C(c3cc(Br)ccc3OCc3ccc(F)cc3)CCC2)c1
52 mL/min/kg	O=C(O)c1cccc(C2=C(c3cc(Br)ccc3OCc3ccccc3)CCC2)c1
35 mL/min/kg	O=C(O)c1cccc(C2=C(c3cc(Br)ccc3OCc3ccc(F)cc3F)CCC2)c1
33 mL/min/kg	O=C(O)c1cccc(C2=C(c3cc(Br)ccc3OCc3ccc(Cl)cc3)CCC2)c1

Tested on: Rattus norvegicus
Experiment: Reversal of antihyperalgesic effect in chronic rat model of joint pain at 30 mg/kg bid for 5 days
Conditions: not given

Structure (SMILES)	Activity
O=C(O)c1cccc(C2=C(c3cc(Cl)ccc3OCc3ccc(F)cc3F)CCC2)n1	Active

Tested on: not listed separately
Experiment: Oral bioavailability in rat
Format: ADME, organism-based
Conditions: in vivo

bioavailability	Structure (SMILES)
54%	O=C(O)c1cccc(C2=C(c3cc(Cl)ccc3OCc3ccc(F)cc3F)CCC2)n1

Target: T1, Prostaglandin E2 receptor EP1 subtype (Homo sapiens, UniProt P34995)
T1 sequence (P34995 whole entry): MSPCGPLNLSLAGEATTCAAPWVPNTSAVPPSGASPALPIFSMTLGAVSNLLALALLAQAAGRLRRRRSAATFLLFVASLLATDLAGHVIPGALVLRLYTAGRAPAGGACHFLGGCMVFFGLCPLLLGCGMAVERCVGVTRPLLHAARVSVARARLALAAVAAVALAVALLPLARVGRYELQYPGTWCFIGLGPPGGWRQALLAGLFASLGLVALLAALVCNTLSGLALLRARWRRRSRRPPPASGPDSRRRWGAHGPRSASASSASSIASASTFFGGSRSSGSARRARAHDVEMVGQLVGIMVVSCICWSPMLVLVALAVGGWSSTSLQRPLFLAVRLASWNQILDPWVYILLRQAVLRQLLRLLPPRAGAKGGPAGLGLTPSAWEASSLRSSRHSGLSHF
Experiment: Antagonist activity at human EP1 receptor
Format: functional
Conditions: read-out: pA2 (converted)

Kb	Structure (SMILES)
0.794 nM	O=C(O)c1cccc(C2=C(c3cc(Cl)ccc3OCc3ccc(F)cc3F)CCC2)n1

Tested on: not listed separately
Experiment: Oral bioavailability in dog
Format: ADME, organism-based, Canis lupus familiaris
Conditions: in vivo

bioavailability	Structure (SMILES)
53%	O=C(O)c1cccc(C2=C(c3cc(Cl)ccc3OCc3ccc(F)cc3F)CCC2)n1

Tested on: not listed separately
Experiment: Blood clearance in rat
Format: ADME, organism-based
Conditions: whole blood

clearance	Structure (SMILES)
22 mL/min/kg	O=C(O)c1cncc(C2=C(c3cc(C(F)(F)F)ccc3OCc3ccccc3)CCC2)c1
7 mL/min/kg	O=C(O)c1cccc(C2=C(c3cc(Cl)ccc3OCc3ccc(F)cc3F)CCC2)n1

Tested on: not listed separately
Experiment: Intrinsic clearance in rat liver microsomes
Format: ADME, Microsome
Conditions: not given
Summary of the method: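 Rate of metabolism measured as intrinsic clearance (ml/min/g) in a rat microsomal assay.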

CLint scaled	Structure (SMILES)
20 mL/min/g	O=C(O)c1ccnc(C2=C(c3cc(Br)ccc3OCc3ccc(F)cc3)CCC2)c1
2.6 mL/min/g	O=C(O)c1cncc(C2=C(c3cc(Cl)ccc3OCc3ccc(F)cc3F)CCC2)n1
14 mL/min/g	O=C(O)c1cnnc(C2=C(c3cc(Cl)ccc3OCc3ccc(F)cc3F)CCC2)c1
2.2 mL/min/g	O=C(O)c1cncc(C2=C(c3cc(C(F)(F)F)ccc3OCc3ccccc3)CCC2)c1
3.8 mL/min/g	Cc1ncc(C2=C(c3cc(Cl)ccc3OCc3ccc(F)cc3)CCC2)cc1C(=O)O
2.9 mL/min/g	O=C(O)c1cccc(C2=C(c3cc(Cl)ccc3OCc3ccc(F)cc3F)CCC2)n1

Target: T2, Prostaglandin E2 receptor EP3 subtype (Homo sapiens, UniProt P43115)
T2 sequence (P43115 whole entry): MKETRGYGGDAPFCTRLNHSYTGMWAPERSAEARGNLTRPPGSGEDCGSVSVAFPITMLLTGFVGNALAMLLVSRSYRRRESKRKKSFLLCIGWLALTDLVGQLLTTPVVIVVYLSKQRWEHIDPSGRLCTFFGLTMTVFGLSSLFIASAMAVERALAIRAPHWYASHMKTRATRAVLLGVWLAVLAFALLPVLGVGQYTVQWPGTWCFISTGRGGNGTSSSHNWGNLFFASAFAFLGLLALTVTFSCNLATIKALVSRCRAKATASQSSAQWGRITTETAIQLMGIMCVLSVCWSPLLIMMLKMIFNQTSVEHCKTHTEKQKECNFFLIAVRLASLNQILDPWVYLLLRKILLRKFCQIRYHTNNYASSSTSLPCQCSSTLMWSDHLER
Experiment: Inhibition of human EP3 receptor
Conditions: not given

IC50	Structure (SMILES)
> 3160 nM	N#Cc1ccc(OCc2ccc(F)cc2F)c(C2=C(c3cccc(C(=O)O)c3)CCC2)c1
> 3160 nM	N#Cc1ccc(OCc2ccc(Cl)cc2)c(C2=C(c3cccc(C(=O)O)c3)CCC2)c1
> 3160 nM	CSc1ccc(OCc2ccc(F)cc2)c(C2=C(c3cccc(C(=O)O)c3)CCC2)c1
> 3160 nM	CS(=O)(=O)c1ccc(OCc2ccccc2)c(C2=C(c3cccc(C(=O)O)c3)CCC2)c1
> 3160 nM	O=C(O)c1cccc(C2=C(c3cc(Br)ccc3OCc3ccc(F)cc3)CCC2)c1
> 3160 nM	N#Cc1ccc(OCc2ccc(F)cc2)c(C2=C(c3cccc(C(=O)O)c3)CCC2)c1
> 3160 nM	O=C(O)c1cccc(C2=C(c3cc(Br)ccc3OCc3ccccc3)CCC2)c1
> 3160 nM	CS(=O)(=O)c1ccc(OCc2ccc(F)cc2F)c(C2=C(c3cccc(C(=O)O)c3)CCC2)c1
> 3160 nM	O=C(O)c1cccc(C2=C(c3cc(Br)ccc3OCc3ccc(F)cc3F)CCC2)c1
> 3160 nM	O=C(O)c1cccc(C2=C(c3cc(Br)ccc3OCc3ccc(Cl)cc3)CCC2)c1

Tested on: not listed separately
Experiment: Volume of distribution in rat at 1 mg/kg, iv
Format: ADME, organism-based
Design: dose 1 mg/kg, route intravenous
Conditions: in vivo, read-out: Vdss

Vd	Structure (SMILES)
0.7 L/kg	O=C(O)c1cccc(C2=C(c3cc(Br)ccc3OCc3ccc(F)cc3)CCC2)c1
1 L/kg	O=C(O)c1cccc(C2=C(c3cc(Br)ccc3OCc3ccccc3)CCC2)c1
0.6 L/kg	O=C(O)c1cccc(C2=C(c3cc(Br)ccc3OCc3ccc(F)cc3F)CCC2)c1
0.4 L/kg	O=C(O)c1cccc(C2=C(c3cc(Br)ccc3OCc3ccc(Cl)cc3)CCC2)c1

Tested on: not listed separately
Experiment: Half life in dog
Format: ADME, organism-based, Canis lupus familiaris
Conditions: in vivo

half-life	Structure (SMILES)
2 h	O=C(O)c1cccc(C2=C(c3cc(Cl)ccc3OCc3ccc(F)cc3F)CCC2)n1

Target: Cytochrome P450 2C9 (Homo sapiens, UniProt P11712)
Experiment: Inhibition of human CYP2C9
Format: ADME
Conditions: not given
Summary of the method: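 Inhibition measured in a human recombinant CYP2C9 isozyme assay; IC₅₀ reported in µM.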

Sequence of Cytochrome P450 2C9 (P11712 whole entry): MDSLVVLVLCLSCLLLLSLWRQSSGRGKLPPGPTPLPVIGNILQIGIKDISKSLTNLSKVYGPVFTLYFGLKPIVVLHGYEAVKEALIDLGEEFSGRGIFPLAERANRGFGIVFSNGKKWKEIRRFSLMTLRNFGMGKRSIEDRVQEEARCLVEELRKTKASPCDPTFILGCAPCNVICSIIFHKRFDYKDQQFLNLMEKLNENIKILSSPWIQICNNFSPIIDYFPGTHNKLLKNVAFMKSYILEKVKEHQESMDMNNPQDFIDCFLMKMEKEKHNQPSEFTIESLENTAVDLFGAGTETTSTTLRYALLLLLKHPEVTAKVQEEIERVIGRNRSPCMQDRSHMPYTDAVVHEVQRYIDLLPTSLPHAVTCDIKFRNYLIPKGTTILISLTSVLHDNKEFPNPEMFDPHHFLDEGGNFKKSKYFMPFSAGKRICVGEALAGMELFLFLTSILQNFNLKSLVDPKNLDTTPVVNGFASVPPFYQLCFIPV

IC50	Structure (SMILES)
5000 nM	O=C(O)c1ccnc(C2=C(c3cc(Br)ccc3OCc3ccc(F)cc3)CCC2)c1
12000 nM	O=C(O)c1cncc(C2=C(c3cc(Cl)ccc3OCc3ccc(F)cc3F)CCC2)n1
5400 nM	O=C(O)c1cnnc(C2=C(c3cc(Cl)ccc3OCc3ccc(F)cc3F)CCC2)c1
14000 nM	O=C(O)c1cncc(C2=C(c3cc(C(F)(F)F)ccc3OCc3ccccc3)CCC2)c1
9000 nM	Cc1ncc(C2=C(c3cc(Cl)ccc3OCc3ccc(F)cc3)CCC2)cc1C(=O)O
14000 nM	O=C(O)c1cccc(C2=C(c3cc(Cl)ccc3OCc3ccc(F)cc3F)CCC2)n1

Tested on: not listed separately
Experiment: Lipophilicity, log D of the compound
Format: physicochemical
Conditions: octanol/water

logD	Structure (SMILES)
2.7	O=C(O)c1ccnc(C2=C(c3cc(Br)ccc3OCc3ccc(F)cc3)CCC2)c1
1.6	O=C(O)c1cncc(C2=C(c3cc(Cl)ccc3OCc3ccc(F)cc3F)CCC2)n1
1.2	O=C(O)c1cnnc(C2=C(c3cc(Cl)ccc3OCc3ccc(F)cc3F)CCC2)c1
2.7	O=C(O)c1cncc(C2=C(c3cc(C(F)(F)F)ccc3OCc3ccccc3)CCC2)c1
2.7	Cc1ncc(C2=C(c3cc(Cl)ccc3OCc3ccc(F)cc3)CCC2)cc1C(=O)O
2.6	O=C(O)c1cccc(C2=C(c3cc(Cl)ccc3OCc3ccc(F)cc3F)CCC2)n1

Target: T1, Prostaglandin E2 receptor EP1 subtype
Experiment: Inhibition of human EP1 receptor
Conditions: not given

IC50	Structure (SMILES)
39.8 nM	N#Cc1ccc(OCc2ccc(F)cc2F)c(C2=C(c3cccc(C(=O)O)c3)CCC2)c1
200 nM	N#Cc1ccc(OCc2ccc(Cl)cc2)c(C2=C(c3cccc(C(=O)O)c3)CCC2)c1
31.6 nM	CSc1ccc(OCc2ccc(F)cc2)c(C2=C(c3cccc(C(=O)O)c3)CCC2)c1
3.16 nM	O=C(O)c1ccnc(C2=C(c3cc(Br)ccc3OCc3ccc(F)cc3)CCC2)c1
2 nM	O=C(O)c1cncc(C2=C(c3cc(Cl)ccc3OCc3ccc(F)cc3F)CCC2)n1
6.31 nM	O=C(O)c1cnnc(C2=C(c3cc(Cl)ccc3OCc3ccc(F)cc3F)CCC2)c1
79.4 nM	CS(=O)(=O)c1ccc(OCc2ccccc2)c(C2=C(c3cccc(C(=O)O)c3)CCC2)c1
20 nM	O=C(O)c1cccc(C2=C(c3cc(Br)ccc3OCc3ccc(F)cc3)CCC2)c1
398 nM	N#Cc1ccc(OCc2ccc(F)cc2)c(C2=C(c3cccc(C(=O)O)c3)CCC2)c1
12.6 nM	O=C(O)c1cccc(C2=C(c3cc(Br)ccc3OCc3ccccc3)CCC2)c1
10 nM	O=C(O)c1cncc(C2=C(c3cc(C(F)(F)F)ccc3OCc3ccccc3)CCC2)c1
15.8 nM	CS(=O)(=O)c1ccc(OCc2ccc(F)cc2F)c(C2=C(c3cccc(C(=O)O)c3)CCC2)c1
1.58 nM	Cc1ncc(C2=C(c3cc(Cl)ccc3OCc3ccc(F)cc3)CCC2)cc1C(=O)O
5.01 nM	O=C(O)c1cccc(C2=C(c3cc(Br)ccc3OCc3ccc(F)cc3F)CCC2)c1
12.6 nM	O=C(O)c1cccc(C2=C(c3cc(Br)ccc3OCc3ccc(Cl)cc3)CCC2)c1
2.51 nM	O=C(O)c1cccc(C2=C(c3cc(Cl)ccc3OCc3ccc(F)cc3F)CCC2)n1
